Data set [1] has as its system Plasmodium falciparum. Put plainly: Antiplasmodial activity against Plasmodium falciparum 3D7. Format: functional, organism-based. The method in brief: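 P. falciparum 3D7 kept in erythrocyte culture. Triplicate cultures exposed to a range of purine base concentrations for 48 h, without radiolabel. Giemsa-stained blood smears examined by light microscopy to determine parasitemia. IC50 taken as the inhibition of growth, from counts of viable parasites.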

For data set [2], the system named is Sphi609. Put plainly: Inhibition of Escherichia coli Sphi609 cells expressing human HGPRT. Format: functional, cell-based.
The test system of data set [3] is Plasmodium falciparum. In words: Inhibition of [3H]hypoxanthine uptake in Plasmodium falciparum 3D7. It is filed as functional, organism-based. The conditions noted are these: 3D7, 48 h.
A further data set deals with Plasmodium chabaudi. In words: Inhibition of Plasmodium chabaudi 6 oxopurine phosphoribosyl transferase.
For data set [4], the system named is Plasmodium falciparum.
The next data set relates to Plasmodium lophurae. Put plainly: Inhibition of Plasmodium lophurae 6 oxopurine phosphoribosyl transferase.
The subject of data set [5] is Sphi609. Put plainly: Inhibition of Escherichia coli Sphi609 cells expressing Plasmodium falciparum HGXPRT. Format: functional, cell-based.
In data set [6] the test system is Plasmodium falciparum. The source holds these as a separate data set.
A short description of data set [7]: Inhibition of Plasmodium falciparum HGXPRT at pH 7.4.
The nature of data set [8]: Inhibition of Toxoplasma gondii 6 oxopurine phosphoribosyl transferase.
Data set [9] relates to Plasmodium falciparum. In words: Antimalarial activity against Plasmodium falciparum 3D7 at 125 uM. Format: functional, organism-based.
Data set [10] concerns Plasmodium falciparum. Put plainly: Inhibition of [3H]hypoxanthine uptake into Plasmodium falciparum 3D7 at 125 uM. Format: functional, organism-based.
Data set [11] deals with Plasmodium falciparum. Put plainly: Inhibition of [3H]hypoxanthine uptake into Plasmodium falciparum 3D7 at 130 uM. Format: functional, organism-based.
Data set [12] has as its system Plasmodium falciparum. Put plainly: Antimalarial activity against Plasmodium falciparum 3D7 at 130 uM. Format: functional, organism-based.
Data set [13] has as its system Plasmodium falciparum. In words: Antimalarial activity against Plasmodium falciparum. It is filed as functional, organism-based. The procedure, abridged: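 P. falciparum 3D7, a laboratory-adapted isolate, was kept in erythrocyte culture. Triplicate cultures were exposed to a range of purine base concentrations with 0.5 µCi/well [3H]hypoxanthine for 48 h, and label incorporation into nucleic acids was measured. Parallel cultures without label were run for 48 h, and parasitemia was read on Giemsa-stained smears by light microscopy. IC50 was derived for each read-out.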

In data set [14] the test system is Plasmodium falciparum. In words: Inhibition of [3H]hypoxanthine uptake into Plasmodium falciparum 3D7 at 120 uM. Format: functional, organism-based.
The subject of data set [15] is Plasmodium falciparum. In words: Antimalarial activity against Plasmodium falciparum 3D7 at 120 uM. Format: functional, organism-based.
Substrate in data set [16]: Nc1nc2[nH]cnc2c(=S)[nH]1
The conditions noted are these: Homo sapiens.

Substrate in data set [17]: Sc1ncnc2nc[nH]c12
The conditions noted are these: Homo sapiens.

Substrate in data set [18]: Nc1nc2[nH]cnc2c(=O)[nH]1
The following applies: Homo sapiens.

Substrate in data set [19]: O=c1[nH]cnc2nc[nH]c12
The conditions noted are these: Homo sapiens.

Substrate in data set [20]: Nc1nc(O)c2[nH]nnc2n1
The conditions noted are these: Homo sapiens.

Substrate in data set [21]: Oc1ncnc2[nH]ncc12
The following applies: Homo sapiens.

Substrate in data set [22]: Nc1nc2[nH]cnc2c(=S)[nH]1
The following applies: Homo sapiens. The source holds these as a separate data set.

Substrate in data set [23]: Sc1ncnc2nc[nH]c12
The conditions noted are these: Homo sapiens. This is another data set of the same source.

Substrate in data set [24]: Nc1nc2[nH]cnc2c(=O)[nH]1
The conditions noted are these: Homo sapiens. This is another data set of the same source.

Substrate in data set [25]: O=c1[nH]cnc2nc[nH]c12
The following applies: Homo sapiens. This is another data set of the same source.

Substrate in data set [26]: Oc1ncnc2[nH]ncc12
The conditions noted are these: Homo sapiens. This is another data set of the same source.

The source made the active and inactive calls. The calls are words filed in the database; no cut-off is given here.

As usually defined, the IC50 is the concentration at which inhibition is half-maximal. The Km is the concentration of substrate that gives half-maximal velocity. Turning to `Sc1ncnc2nc[nH]c12` [MERCAPTOPURINE ANHYDROUS], the figures for the IC50 in the data set with Plasmodium falciparum [1] and in the data set with Plasmodium falciparum [3] were 2 µM and 1.3 µM, respectively. Besides, the outcome in the data set with Sphi609 [2], with Plasmodium chabaudi, in the data set with Plasmodium lophurae and in the data set on Sphi609 [5] was Active. Besides, the Michaelis constant (Km) in the data set on Plasmodium falciparum [4] came out at 0.02 µM; in the data set on Plasmodium falciparum [6], 1.6 µM.
As for `Nc1nc2[nH]cnc2c(=S)[nH]1` [THIOGUANINE], the figures for the IC50 with Plasmodium falciparum [1] and with Plasmodium falciparum [3] were 10 µM and 21.3 µM, respectively. Also, the outcome with Sphi609 [2], in the data set with Plasmodium chabaudi, in the data set with Plasmodium lophurae and with Sphi609 [5] was Active. Also, the Michaelis constant (Km) was found to be 0.75 µM in the data set with Plasmodium falciparum [4] and 1.9 µM in the data set on Plasmodium falciparum [6].
As to `Nc1nc(O)c2[nH]nnc2n1` [8-AZAGUANINE], the IC50 in the data set on Plasmodium falciparum [1] turned out to be 18 µM; in the data set on Plasmodium falciparum [3], 6.6 µM. The Michaelis constant (Km) in the data set on Plasmodium falciparum [4] amounted to 12.6 µM; in the data set on Plasmodium falciparum [6] it was 26.6 µM.
The Ki is a measure of affinity in units of concentration, obtained from inhibition or displacement. A higher Ki goes with a looser hold on the target. `O=c1[nH]c(=O)c2nn[nH]c2[nH]1`: in data set [7], the Ki is at least 100 µM.
Take `O=c1[nH]cnc2[nH]nnc12`: the figures for the IC50 in the data set on Plasmodium falciparum [1] and in the data set with Plasmodium falciparum [3] were 38 µM and 90 µM, respectively. The figures for the Michaelis constant (Km) in the data set on Plasmodium falciparum [4] and in the data set with Plasmodium falciparum [6] were 25.6 µM and 145 µM, respectively.
Consider `Nc1nc(Cl)c2nc[nH]c2n1` [6-CHLOROGUANINE], for which the IC50 stood at 10 µM in the data set on Plasmodium falciparum [1] and 67 µM in the data set with Plasmodium falciparum [3]. In addition, the Km with Plasmodium falciparum [4] stood at 176 µM.
Turning to `Nc1nc2ncnc-2c[nH]1` [2-AMINOPURINE], affinity in data set [8] was put at a Ki of 60 µM.
Turning to `O=c1[nH]c(S)nc2[nH]cnc12`, the result in the data set on Plasmodium falciparum [9] and in the data set with Plasmodium falciparum [10] was inactive.
As to `O=c1[nH]c(=O)c2nc[nH]c2[nH]1`, the outcome in the data set with Plasmodium falciparum [11] and in the data set on Plasmodium falciparum [12] was inactive. The Km was 189 µM with Plasmodium falciparum [4] and 420 µM with Plasmodium falciparum [6].
In the data set on Plasmodium falciparum [3], `Oc1ncnc2[nH]ncc12` [ALLOPURINOL] yielded an IC50 of at least 150 µM. The outcome with Plasmodium falciparum [13] was inactive. In addition, the Michaelis-Menten constant (Km) is 10.5 µM with Plasmodium falciparum [4] and 11.7 µM in the data set on Plasmodium falciparum [6].
`O=c1[nH]cnc2nc[nH]c12` [HYPOXANTHINE] yielded a 50% inhibitory concentration (IC50) in the data set with Plasmodium falciparum [3] of 4.2 µM. Also, the Michaelis constant (Km) was determined as 0.07 µM in the data set on Plasmodium falciparum [4] and 0.9 µM in the data set on Plasmodium falciparum [6].
As to `O=c1[nH]c(=S)c2nc[nH]c2[nH]1`, the result in the data set on Plasmodium falciparum [14] and in the data set on Plasmodium falciparum [15] was inactive. Also, in the data set with Plasmodium falciparum [4], the Km was found to be 82 µM.
With `Nc1nc2[nH]cnc2c(=O)[nH]1` [GUANINE], the figures for the IC50 in the data set on Plasmodium falciparum [1] and in the data set with Plasmodium falciparum [3] were 60 µM and 35.3 µM, respectively. The Km was 0.83 µM in the data set on Plasmodium falciparum [4] and 1.4 µM in the data set on Plasmodium falciparum [6].

B1: Hypoxanthine-guanine phosphoribosyltransferase (Homo sapiens), P00492 (protein)
chain: MATRSPGVVISDDEPGYDLDLFCIPNHYAEDLERVFIPHGLIMDRTERLARDVMKEMGGHHIVALCVLKGGYKFFADLLDYIKALNRNSDRSIPMTVDFIRLKSYCNDQSTGDIKVIGGDDLSTLTGKNVLIVEDIIDTGKTMQTLLSLVRQYNPKMVKVASLLVKRTPRSVGYKPDFVGFEIPDKFVVGYALDYNEYFRDLNHVCVISETGKAKYKA
For B1, the Michaelis constant (Km) turned out to be 1.7 µM in [16]; 1.15 µM in [17]; 1.9 µM in data set [18]; 3.4 µM in [19]; 72 µM in [20]; 47.9 µM in data set [21]. The Michaelis-Menten constant (Km) was found to be 5.9 µM in [22]; 3 µM in data set [23]; 1.9 µM in data set [24]; 3.1 µM in data set [25]; 135 µM in data set [26].

The record behind these values is ChEMBL document CHEMBL1138206, “Lead compounds for antimalarial chemotherapy: purine base analogs discriminate between human and P. falciparum 6-oxopurine phosphoribosyltransferases” (J Med Chem, 2006).
